Assay results: the RNAGym collection of RNA variant scans (doi:10.1126/science.aae0568)
Variants at the floor of the assay were thinned out.

B1: tRNA (parent)
chain: GUUCCGUUGGCGUAAUGGUAACGCGUCUCCCUCCUAAGGAGAAGACUGCGGGUUCGAGUCCCGUACGGAACG

Variants of: B1
Experiment: yeast fitness relative to wild type (ratio to wild type); higher = fitter; tRNA-Arg(CCU), competitive growth, 37 C, YPD
In short: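 Genotype frequency changes were the basis for Darwinian fitness relative to wild type. The frequencies came from 100-nucleotide paired-end sequencing of gene amplicons from the start population and each end population of pooled yeast strains with tRNA-Arg(CCU) gene variants at the native locus. Competition ran in YPD at 37°C for 24 hours in six replicates, genotypes needed ≥ 100 starting reads, and estimates < 0.5 were set to 0.5.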

Row | Variant | yeast fitness
1 | GUUCCGUUCGCGUAAUGGUAACGCGUCUCCCUCCUCAGGAGAAGACUGCGGGUUAGAGUCCCGUACGGAACG [G9C A36C C55A] | 0.525
2 | GUUCCGUUCGCGUAAUGGUAACGCGUCUCCCUCCUCAGGAGAAGACUGCGGGUUUGAGUCCCGUACGGAACG [G9C A36C C55U] | ≤ 0.5
3 | GUUCCGUUCGCGUAAUGGUAACGCGUCUCCCUCCUAAGGGGGAGACUGCGGGUUCGUGUCCCGUACGGAACG [G9C A40G A42G A57U] | ≤ 0.5
4 | GUUCCGUUCGCGUAAUGGUAACGCGUCUCCCUCCUAAGGAGCAGACUGCGGGUUCGAGUCCCGUACGGCACG [G9C A42C A69C] | 0.564
5 | GUUCCGUUCGCGUAAUGGUAACGCGUCUCCCUCCUCAGGAGAAGACUGCGGGUUCGAGUCACGUACGGAACG [G9C A36C C61A] | 0.616
6 | GUUCCGUUCGCGUAAUGGUAACGCGUCUCCCUCCUAAGGAGCAGACUGCGGGUUCGAGUCCCGUACGCAACG [G9C A42C G68C] | 0.542
7 | GUUCCGUUCGCGUAAUGGUAACGCGUCUCCCUCCUAAGGAGCAGACUGCGGGUUCGAGUCCCGUACGGAACG [G9C A42C] | 0.684
8 | GUUCCGUUCGCGUAAUGGUUACGCGUCACCCUCCUAAGGAGAAGACUGCGGGUUCGAGUCCUGUACGGAACG [G9C A20U U28A C62U] | ≤ 0.5
9 | GUUCCGUUCGCGUAAUGGUAACGCGUCUCCCUCCUAGGGAGAAGACUGCGGGUUGGAGUGCCGUACGGAACG [G9C A37G C55G C60G] | 0.524
10 | GUUCCGUUCGCGUAAUGGUUACGCGUGUCCCUCCUAAGGAGAAGACUGUGGGUUCGAGUCCCGUACGGAACG [G9C A20U C27G C49U] | 0.55
11 | GUUCCGUUCGCGUAAUGGUAACGCGUCUCCCUCCUAAGGAGGAGACUGCGGGUUCGUGUCCCGUACGGAACG [G9C A42G A57U] | 0.521
12 | GUUCCGUUCGCGUAAUGGUAACGCGUCUCCCUCCUAAGGAGGAGACUGCGGAUUCGAGUCCCGUACGGAACG [G9C A42G G52A] | ≤ 0.5
13 | GUUCCGUUCGCGUAAUGGUUACGCGUCUCCCUCCUAAGGAGAAGACCGCGGGUUCGAGUCCCGUACGGAACG [G9C A20U U47C] | ≤ 0.5
14 | GUUCCGUUCGCGUAAUGGUAACGCGUCUCCCUCCUAGGGAAAAGACUGCGGGUUCGAGUCCCGUACGGAACG [G9C A37G G41A] | ≤ 0.5
15 | GUUCCGUUCGCGUAAUGGUAACGCGUCUCCCUCCUAGGGAAAAGACUGCGGGUUCGAGUCGCGUACGGAACG [G9C A37G G41A C61G] | ≤ 0.5
16 | GUUCCGUUCGCGUAAUGGUAUCGCGUCUCCCUCCUAAGGAGAAGACUGCGGGUUCGAGUCCCGUAAGGAACG [G9C A21U C66A] | 0.585
17 | GUUCCGUUCGCGUAAUGGUAACGCGUCUCCCUCCUACGGAGAAGAUUGCGGGAUCGAGUCCCGUACGGAACG [G9C A37C C46U U53A] | ≤ 0.5
18 | GUUCCGUUCGCGUAAUGGUAACGCGUCUCCCUCCUAAGGUGAAGAUUGCGGGUUCGAGUCCCGUACGGAACG [G9C A40U C46U] | 0.511
19 | GUUCCGUUCGCGUAAUGGUAACGCGUCUCCCUCCUAGGGAGAAGACUGCGGGUUCGAGUCCCGUACGGAACG [G9C A37G] | 0.623

Row | Variant | yeast fitness
20 | GUUCCGUUCGCGUAAUGGUAUCGCGUCUCCGUCCUAAGGCGAAGACUGCGGGUUCGAGUCCUGCACGGAACG [G9C A21U C31G A40C C62U U64C] | 0.518
21 | GUUCCGUUCGCGUAAUGGUAACGCGUCUCCCUCCUUAGGUGAAAACUGCGGGUUCGAGUCCCAUACGGCACG [G9C A36U A40U G44A G63A A69C] | ≤ 0.5
22 | GUUCCGUUCGCGUAAUGGUACCGCGUCUCCCUCCUAAGGAGAAGACUGCGGGUUCGAGUCCCGUACGGAACG [G9C A21C] | 0.652
23 | GUUCCGUUCGCGUAAUGGUAGCGCGUCUCCCUCCUAAGGAGAAGACUGCGGGUUCGAGUCCCGUACGGAACG [G9C A21G] | 0.669
24 | GUUCCGUUCGCGUAAUGGUAUCGCGUCUCCCUCCUAAGGAGAAGACUGCGGGUUCGAGUCCCGUACGGAACG [G9C A21U] | 0.509
25 | GUUCCGUUCGCGUAAUGGUAACGCGUCUCCCUCCUCGGGAGAAGACUGCGGGUUCGAGUCCCGCACGGAACG [G9C A36C A37G U64C] | ≤ 0.5
26 | GUUCCGUUCGCGUAAUGGUAACGCGUCUCCCUCCUAAGGAGCAGACUGGGGGUUCGAGUCCCGUACGAAACG [G9C A42C C49G G68A] | ≤ 0.5
27 | GUUCCGUUCGCGUAAUGGUAUCGCGUUUCCCUCCUAAGGAGAAGACUGCGGGUUCGAGUCCCGUACGGAACG [G9C A21U C27U] | ≤ 0.5
28 | GUUCCGUUCGCGUAAUGGUAACGCGUCUCCCUCCUGAGGAGAAGACUGCGGGUUCGAGUCCUGUACGGAACG [G9C A36G C62U] | ≤ 0.5
29 | GUUCCGUUCGCGUAAUGGUACCGCGUCUCCCUCCUAAGGAGAAGACUGCGGGUUCGGGUCCCGUACGGAACG [G9C A21C A57G] | ≤ 0.5
30 | GUUCCGUUCGCGUAAUGGUAACGCGUCUCCCUCCUAAGGUGAAGACUGCGGGUUCGAGUCCCGUCCGGAACG [G9C A40U A65C] | 0.531
31 | GUUCCGUUCGCGUAAUGGUAACGCGUCUCCCUCCUAAGGCGAAGACUGCGCGUUCGAGUCCCGCACGGAACG [G9C A40C G51C U64C] | 0.79
32 | GUUCCGUUCGCGUAAUGGUAACGCGUCUCCCUCCUAAGGAGUAGACUGCGGGUUCGAGUCUCGAACGGGACG [G9C A42U C61U U64A A69G] | ≤ 0.5
33 | GUUCCGUUCGCGUAAUGGUAACGCGUCUCCCUCCUGAGGAGAAGACUGCGGGUUCGAGUCCCGUACGGAGCG [G9C A36G A70G] | ≤ 0.5
34 | GUUCCGUUCGCGUAAUGGUGACGCGUCUCCCUCCCGAGGAGAAGACUGCGGGUUCGAGACCCGUAGGGAACG [G9C A20G U35C A36G U59A C66G] | ≤ 0.5
35 | GUUCCGUUCGCGUAAUGGUAACGCGUCUCCCUCCUAAGGUGAAGACUGCGGGUUCGAGUCCCGUACGGAACG [G9C A40U] | 0.756
36 | GUUCCGUUCGCGUAAUGGUUACGCGUCACCCUCCUAAGGAGUAGACUACGGGUUCGAGUCCCGUACGGAACG [G9C A20U U28A A42U G48A] | ≤ 0.5
37 | GUUCCGUUCGCGUAAUGGUAACGCGUCUCCCUCCUUAGGAGAAGACUGCGGGUUCGAGUCCCGUACGGAACG [G9C A36U] | 0.618
38 | GUUCCGUUCGCGUAAUGGUAACGCGUCUCCCUCCUGAGGAGAAGACUGCGGGUUCGAGUCCCGUACGGAACG [G9C A36G] | 0.691
